Calls of active or inactive are those of the source.
Assays:
[1] = Elimination half life in Sprague-Dawley rat at 2 mg/kg, iv; type: ADME, organism-based; set-up: dose 2 mg/kg, route intravenous; conditions: in vivo, read-out: beta t1/2
Summary of the method: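 Three female Sprague-Dawley rats per group (10–12 weeks), jugular-vein catheterized; 2 mg/kg in 3% EtOH-7% Tween 80-90% normal saline given through the catheter. Plasma drawn from the catheter at set times, acetonitrile extraction with internal standard, LC/MS quantification.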

[2] = target: 5-hydroxytryptamine receptor 5A (Homo sapiens) (UniProt P47898); assay: Inhibition of 5HT5A receptor at 10 uM
Summary of the method: (§1)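 Radioligand displacement screen by a contractor across 50 receptors, ion channels and transporters, test compound at 10 μM; decrease in specific ligand binding expressed as percentage, with >50% decrease taken as significant.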

[3] = target: 5-hydroxytryptamine receptor 6 (Homo sapiens) (UniProt P50406); assay: Inhibition of 5HT6 receptor at 10 uM; summary of the method: as §1
Rattus norvegicus [4] = assay: Toxicity in Plasmodium berghei NK65 infected Sprague-Dawley rat assessed as effect on liver enzyme levels at 50 mg/kg, perorally administered every 8 hrs for 3 days; type: organism-based; set-up: dose 50 mg/kg, route oral; conditions: in vivo, po
Summary of the method: (§2)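 Female Sprague-Dawley rats, 10-12 weeks, n = 3 per schedule. Dosed 50 mg/kg by oral gavage every 8 h or every 12 h for 72 h. At the end of dosing, blood was sent to a clinical laboratory for complete blood counts, white cell differentials, electrolytes, glucose, renal function, liver enzymes and cholesterol.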

[5] = target: 5-hydroxytryptamine receptor 3A (Homo sapiens) (UniProt P46098); assay: Inhibition of 5HT3 receptor at 10 uM; summary of the method: as §1
[6] = target: Vasopressin V1a receptor (Homo sapiens) (UniProt P37288); assay: Inhibition of vasopressin V1a receptor at 10 uM
Summary of the method: (§3)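 Radioligand displacement at a contract lab across a panel of 50 receptors, ion channels and transporters, single test concentration 10 μM; loss of specific ligand binding reported as percent, with >50% decrease counted as significant.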

[7] = Inhibition of dopamine GABA receptor at 10 uM
Summary of the method: (§4)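 Radioligand displacement screen at a 10 μM test concentration, run by a contract lab across a panel of 50 receptors, pharmacologically active ion channels and transporters. The read-out is the decrease in specific radiolabeled ligand binding, expressed as a percentage. A decrease above 50% was considered significant.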

[8] = target: Sodium-dependent dopamine transporter (Homo sapiens) (UniProt Q01959); assay: Inhibition of DAT at 10 uM; summary of the method: as §1
[9] = Inhibition of Plasmodium falciparum protein farnesyltransferase by SPA method
Rattus norvegicus [10] = assay: Toxicity in Plasmodium berghei NK65 infected Sprague-Dawley rat assessed as effect on renal function at 50 mg/kg, perorally administered every 12 hrs for 3 days; type: organism-based; set-up: dose 50 mg/kg, route oral; conditions: in vivo, po, in the assay text read “every 8 hrs” for “every 12 hrs”; summary of the method: as §2
[11] = Inhibition of L-type calcium channel at verapamil site at 10 uM; summary of the method: as §4
[12] = target: 5-hydroxytryptamine receptor 7 (Homo sapiens) (UniProt P34969); assay: Inhibition of 5HT7 receptor at 10 uM; summary of the method: as §1
[13] = target: Endothelin-1 receptor (Homo sapiens) (UniProt P25101); assay: Inhibition of ETA receptor at 10 uM; summary of the method: as §1
[14] = target: Histamine H2 receptor (Homo sapiens) (UniProt P25021); assay: Inhibition of histamine H2 receptor at 10 uM; summary of the method: as §3
[15] = target: Nociceptin receptor (Homo sapiens) (UniProt P41146); assay: Inhibition of ORL1 receptor at 10 uM; summary of the method: as §1
[16] = Cmax in Sprague-Dawley rat at 50 mg/kg, po; type: ADME, organism-based; set-up: dose 50 mg/kg, route oral; conditions: in vivo
Summary of the method: (§5)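 50 mg/kg by oral gavage in 3% EtOH-7% Tween 80-90% normal saline to groups of three females (BALB/c mice, 8–10 weeks, tail bleed; Sprague-Dawley rats, 10–12 weeks, saphenous vein). Plasma extracted with acetonitrile/internal standard, LC/MS; means of three animals. Oral elimination half-life depends on absorption rate as well as elimination.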

[17] = target: 5-hydroxytryptamine receptor 2A (Homo sapiens) (UniProt P28223); assay: Inhibition of 5HT2A receptor at 10 uM; summary of the method: as §1
[18] = target: Muscarinic acetylcholine receptor M3 (Homo sapiens) (UniProt P20309); assay: Inhibition of muscarinic M3 receptor at 10 uM; summary of the method: as §3
Rattus norvegicus [19] = assay: Toxicity in Plasmodium berghei NK65 infected Sprague-Dawley rat assessed as effect on cholesterol levels at 50 mg/kg, perorally administered every 8 hrs for 3 days; type: organism-based; set-up: dose 50 mg/kg, route oral; conditions: in vivo, po; summary of the method: as §2
[20] = AUC in Sprague-Dawley rat at 50 mg/kg, po; type: ADME, organism-based; set-up: dose 50 mg/kg, route oral; conditions: plasma
Summary of the method: (§6)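 Three female BALB/c mice (lines for mice, 8–10 weeks) or three female Sprague-Dawley rats (10–12 weeks) per group; 50 mg/kg oral gavage in 3% EtOH-7% Tween 80-90% normal saline. Plasma sampled at set times (tail bleed in mice, saphenous vein in rats), extracted with acetonitrile plus internal standard, quantified by LC/MS; AUC as mean of three animals.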

[21] = target: Cholecystokinin receptor type A (Homo sapiens) (UniProt P32238); assay: Inhibition of CCK1 receptor at 10 uM; summary of the method: as §1
[22] = target: 5-hydroxytryptamine receptor 1B (Homo sapiens) (UniProt P28222); assay: Inhibition of 5HT1B receptor at 10 uM; summary of the method: as §1
Rattus norvegicus [23] = assay: Toxicity in Plasmodium berghei NK65 infected Sprague-Dawley rat assessed as effect on blood counts at 50 mg/kg, perorally administered every 8 hrs for 3 days; type: organism-based; set-up: dose 50 mg/kg, route oral; conditions: in vivo, po; summary of the method: as §2
Rattus norvegicus [24] = assay: Toxicity in Plasmodium berghei NK65 infected Sprague-Dawley rat assessed as effect on liver enzyme levels at 50 mg/kg, perorally administered every 12 hrs for 3 days; type: organism-based; set-up: dose 50 mg/kg, route oral; conditions: in vivo, po, in the assay text read “every 8 hrs” for “every 12 hrs”; summary of the method: as §2
[25] = Elimination half life in Sprague-Dawley rat at 50 mg/kg, po; type: ADME, organism-based; set-up: dose 50 mg/kg, route oral; conditions: in vivo, read-out: beta t1/2; summary of the method: as §5
[26] = target: Type-1 angiotensin II receptor (Homo sapiens) (UniProt P30556); assay: Inhibition of angiotensin AT1 receptor at 10 uM; summary of the method: as §3
[27] = target: B2 bradykinin receptor (Homo sapiens) (UniProt P30411); assay: Inhibition of bradykinin B2 receptor at 10 uM; summary of the method: as §3
[28] = target: Neuromedin-K receptor (Homo sapiens) (UniProt P29371); assay: Inhibition of NK3 receptor at 10 uM; summary of the method: as §1
[29] = Inhibition of SKCa channel at 10 uM; summary of the method: as §4
Plasmodium falciparum = assay: Antiplasmodial activity against Plasmodium falciparum by [3H]hypoxanthine uptake; type: functional; conditions: read-out: ED50 (the source's name)
Summary of the method: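 Asynchronous P. falciparum (3D7 or K1) in RPMI 1640 with 20% heat-inactivated human A+ plasma, 0.5% parasitemia and 0.5% hematocrit; compound serially diluted, top final 5 μM, 48 h at 37°C under 5% CO2/5% O2/90% N2, then [8-3H]hypoxanthine 0.3 μCi added for 24 h.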

[30] = target: 5-hydroxytryptamine receptor 1A (Homo sapiens) (UniProt P08908); assay: Inhibition of 5HT1A receptor at 10 uM; summary of the method: as §1
[31] = AUC in BALB/c mouse at 50 mg/kg, po; type: ADME, organism-based; set-up: dose 50 mg/kg, route oral; conditions: plasma; summary of the method: as §6
[32] = target: C-X-C chemokine receptor type 2 (Homo sapiens) (UniProt P25025); assay: Inhibition of CXCR2 receptor at 10 uM; summary of the method: as §1
[33] = target: Sodium-dependent noradrenaline transporter (Homo sapiens) (UniProt P23975); assay: Inhibition of NET at 10 uM; summary of the method: as §1
[34] = Inhibition of Sodium channel site 2 at 10 uM; summary of the method: as §4

Chain of B2 bradykinin receptor (Homo sapiens) (P30411 whole entry): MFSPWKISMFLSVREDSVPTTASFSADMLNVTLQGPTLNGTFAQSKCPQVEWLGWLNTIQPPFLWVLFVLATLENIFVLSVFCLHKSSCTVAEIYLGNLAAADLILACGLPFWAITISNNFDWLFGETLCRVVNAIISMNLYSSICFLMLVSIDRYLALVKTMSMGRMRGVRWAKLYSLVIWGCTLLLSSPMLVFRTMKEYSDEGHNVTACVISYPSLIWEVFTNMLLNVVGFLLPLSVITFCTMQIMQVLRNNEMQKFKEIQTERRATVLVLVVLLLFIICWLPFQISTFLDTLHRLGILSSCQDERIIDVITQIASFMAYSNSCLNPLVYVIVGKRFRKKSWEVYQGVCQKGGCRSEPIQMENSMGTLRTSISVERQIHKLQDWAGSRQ
Chain of 5-hydroxytryptamine receptor 6 (Homo sapiens) (P50406 whole entry): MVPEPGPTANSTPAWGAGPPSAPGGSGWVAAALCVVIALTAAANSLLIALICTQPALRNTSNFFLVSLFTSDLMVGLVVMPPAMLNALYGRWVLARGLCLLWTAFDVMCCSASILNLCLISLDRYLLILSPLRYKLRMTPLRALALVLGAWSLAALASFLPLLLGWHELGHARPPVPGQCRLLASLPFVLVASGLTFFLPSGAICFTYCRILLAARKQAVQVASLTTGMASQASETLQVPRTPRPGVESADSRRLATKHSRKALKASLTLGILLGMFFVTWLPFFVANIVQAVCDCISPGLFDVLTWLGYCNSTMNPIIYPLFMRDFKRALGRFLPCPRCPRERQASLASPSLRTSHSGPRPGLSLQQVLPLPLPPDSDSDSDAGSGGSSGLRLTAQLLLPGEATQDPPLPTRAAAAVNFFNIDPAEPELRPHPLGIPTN
Chain of Vasopressin V1a receptor (Homo sapiens) (P37288 whole entry, looked up): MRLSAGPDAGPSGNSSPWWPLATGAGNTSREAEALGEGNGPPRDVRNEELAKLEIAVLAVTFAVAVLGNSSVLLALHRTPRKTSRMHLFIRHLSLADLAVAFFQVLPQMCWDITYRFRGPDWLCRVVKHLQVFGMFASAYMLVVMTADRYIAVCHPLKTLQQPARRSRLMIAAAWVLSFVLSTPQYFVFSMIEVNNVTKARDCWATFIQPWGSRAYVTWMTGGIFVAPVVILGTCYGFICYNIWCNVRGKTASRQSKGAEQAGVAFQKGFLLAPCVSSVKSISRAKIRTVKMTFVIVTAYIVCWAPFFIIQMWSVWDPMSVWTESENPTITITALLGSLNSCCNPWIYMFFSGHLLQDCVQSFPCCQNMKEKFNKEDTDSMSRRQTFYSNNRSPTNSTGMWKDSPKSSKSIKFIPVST
Chain of 5-hydroxytryptamine receptor 2A (Homo sapiens) (P28223 whole entry): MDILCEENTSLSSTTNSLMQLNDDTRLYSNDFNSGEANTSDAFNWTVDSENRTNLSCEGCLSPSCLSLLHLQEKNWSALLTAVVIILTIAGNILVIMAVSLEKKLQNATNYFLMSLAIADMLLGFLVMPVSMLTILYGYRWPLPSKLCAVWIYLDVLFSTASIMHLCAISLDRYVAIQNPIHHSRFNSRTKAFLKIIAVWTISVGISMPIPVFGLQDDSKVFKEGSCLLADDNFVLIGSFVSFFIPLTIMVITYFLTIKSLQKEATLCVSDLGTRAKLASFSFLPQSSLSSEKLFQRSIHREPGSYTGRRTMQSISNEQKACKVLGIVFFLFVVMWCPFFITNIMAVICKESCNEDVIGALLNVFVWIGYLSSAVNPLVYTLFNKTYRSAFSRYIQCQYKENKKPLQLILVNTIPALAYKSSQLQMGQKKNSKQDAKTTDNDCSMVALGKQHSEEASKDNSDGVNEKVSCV
Chain of Muscarinic acetylcholine receptor M3 (Homo sapiens) (P20309 whole entry, looked up): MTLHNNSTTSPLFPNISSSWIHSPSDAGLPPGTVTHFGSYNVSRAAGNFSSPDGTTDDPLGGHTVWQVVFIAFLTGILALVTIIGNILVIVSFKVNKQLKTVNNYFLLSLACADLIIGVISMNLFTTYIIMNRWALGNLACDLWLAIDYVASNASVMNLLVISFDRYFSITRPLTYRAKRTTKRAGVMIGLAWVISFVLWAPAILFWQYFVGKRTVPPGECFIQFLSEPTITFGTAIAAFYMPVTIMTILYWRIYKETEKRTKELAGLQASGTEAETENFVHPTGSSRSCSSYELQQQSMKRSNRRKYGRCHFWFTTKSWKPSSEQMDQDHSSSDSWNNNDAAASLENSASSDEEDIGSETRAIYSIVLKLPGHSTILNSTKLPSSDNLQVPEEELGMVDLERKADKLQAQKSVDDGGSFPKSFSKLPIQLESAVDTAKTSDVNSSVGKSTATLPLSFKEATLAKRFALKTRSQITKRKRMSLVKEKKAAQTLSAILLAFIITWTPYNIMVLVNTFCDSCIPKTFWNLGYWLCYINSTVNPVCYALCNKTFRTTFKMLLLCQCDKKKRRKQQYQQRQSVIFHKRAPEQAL
Chain of Type-1 angiotensin II receptor (Homo sapiens) (P30556 whole entry): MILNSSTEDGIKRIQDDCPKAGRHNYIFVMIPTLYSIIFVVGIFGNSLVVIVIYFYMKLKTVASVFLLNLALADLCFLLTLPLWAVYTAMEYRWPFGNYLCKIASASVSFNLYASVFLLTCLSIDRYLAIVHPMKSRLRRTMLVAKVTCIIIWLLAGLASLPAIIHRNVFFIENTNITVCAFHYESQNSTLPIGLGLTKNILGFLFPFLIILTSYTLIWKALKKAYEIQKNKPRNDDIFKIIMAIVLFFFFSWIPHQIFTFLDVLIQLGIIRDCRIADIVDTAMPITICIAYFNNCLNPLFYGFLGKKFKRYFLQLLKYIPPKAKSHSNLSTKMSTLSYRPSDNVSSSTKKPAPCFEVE
Chain of C-X-C chemokine receptor type 2 (Homo sapiens) (P25025 whole entry): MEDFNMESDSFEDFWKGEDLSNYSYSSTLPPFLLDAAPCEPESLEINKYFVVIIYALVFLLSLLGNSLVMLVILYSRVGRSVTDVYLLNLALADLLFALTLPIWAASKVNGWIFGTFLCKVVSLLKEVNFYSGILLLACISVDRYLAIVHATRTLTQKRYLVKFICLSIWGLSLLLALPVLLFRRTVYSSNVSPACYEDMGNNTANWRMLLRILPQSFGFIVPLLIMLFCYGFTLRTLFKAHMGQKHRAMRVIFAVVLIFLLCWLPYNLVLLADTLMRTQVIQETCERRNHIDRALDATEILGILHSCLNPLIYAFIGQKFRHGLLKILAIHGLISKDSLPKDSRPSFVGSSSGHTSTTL
Chain of 5-hydroxytryptamine receptor 7 (Homo sapiens) (P34969 whole entry): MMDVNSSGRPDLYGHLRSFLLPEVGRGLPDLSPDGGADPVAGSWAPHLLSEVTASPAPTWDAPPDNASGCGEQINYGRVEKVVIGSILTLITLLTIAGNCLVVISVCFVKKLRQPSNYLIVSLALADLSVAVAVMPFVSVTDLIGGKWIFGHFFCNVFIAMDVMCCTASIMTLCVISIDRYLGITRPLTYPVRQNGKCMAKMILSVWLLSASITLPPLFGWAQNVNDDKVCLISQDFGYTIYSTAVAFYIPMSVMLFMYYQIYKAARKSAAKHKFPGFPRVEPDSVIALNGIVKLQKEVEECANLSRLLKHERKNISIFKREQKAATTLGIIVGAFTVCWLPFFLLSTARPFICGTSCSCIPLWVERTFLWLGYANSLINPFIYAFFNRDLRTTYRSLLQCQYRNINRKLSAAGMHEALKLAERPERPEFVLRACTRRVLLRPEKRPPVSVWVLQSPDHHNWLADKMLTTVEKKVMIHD
Chain of Cholecystokinin receptor type A (Homo sapiens) (P32238 whole entry): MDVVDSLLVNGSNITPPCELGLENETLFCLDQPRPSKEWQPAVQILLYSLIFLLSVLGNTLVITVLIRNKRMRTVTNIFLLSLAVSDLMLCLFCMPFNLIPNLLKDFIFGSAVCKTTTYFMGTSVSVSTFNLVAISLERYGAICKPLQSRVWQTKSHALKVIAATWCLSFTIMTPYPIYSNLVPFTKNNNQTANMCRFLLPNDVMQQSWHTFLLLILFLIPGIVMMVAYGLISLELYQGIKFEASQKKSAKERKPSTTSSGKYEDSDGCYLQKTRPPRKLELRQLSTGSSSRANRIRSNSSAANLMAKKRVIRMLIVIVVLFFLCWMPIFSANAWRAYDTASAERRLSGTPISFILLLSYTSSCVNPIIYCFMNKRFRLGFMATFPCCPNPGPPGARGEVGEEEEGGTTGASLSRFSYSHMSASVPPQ
Chain of 5-hydroxytryptamine receptor 3A (Homo sapiens) (P46098 whole entry): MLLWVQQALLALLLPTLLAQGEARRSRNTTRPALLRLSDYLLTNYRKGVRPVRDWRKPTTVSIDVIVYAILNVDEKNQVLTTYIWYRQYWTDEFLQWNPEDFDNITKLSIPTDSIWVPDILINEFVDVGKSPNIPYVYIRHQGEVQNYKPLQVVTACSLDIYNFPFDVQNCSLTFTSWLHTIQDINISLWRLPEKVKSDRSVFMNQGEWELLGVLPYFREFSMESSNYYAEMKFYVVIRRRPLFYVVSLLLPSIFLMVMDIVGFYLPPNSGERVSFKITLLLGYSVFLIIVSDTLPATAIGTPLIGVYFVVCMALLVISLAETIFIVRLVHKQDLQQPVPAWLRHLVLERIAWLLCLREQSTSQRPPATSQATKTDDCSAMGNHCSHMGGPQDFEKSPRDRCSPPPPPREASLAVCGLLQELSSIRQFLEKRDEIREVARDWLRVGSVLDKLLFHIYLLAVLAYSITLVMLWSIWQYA
Chain of 5-hydroxytryptamine receptor 1A (Homo sapiens) (P08908 whole entry): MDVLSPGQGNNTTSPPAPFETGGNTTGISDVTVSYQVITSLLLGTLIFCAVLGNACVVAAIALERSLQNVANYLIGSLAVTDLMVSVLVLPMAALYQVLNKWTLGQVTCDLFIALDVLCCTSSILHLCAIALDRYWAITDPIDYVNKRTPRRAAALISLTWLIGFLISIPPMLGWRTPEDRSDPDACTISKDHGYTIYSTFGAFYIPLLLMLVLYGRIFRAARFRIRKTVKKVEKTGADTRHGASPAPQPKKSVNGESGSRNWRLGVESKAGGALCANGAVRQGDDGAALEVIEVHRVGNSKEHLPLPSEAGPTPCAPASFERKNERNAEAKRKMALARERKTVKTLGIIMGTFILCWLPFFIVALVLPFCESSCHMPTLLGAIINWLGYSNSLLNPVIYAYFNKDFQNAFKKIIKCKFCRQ

Structure (SMILES): COC(=O)N1CCC(CN(C2Cc3cc(C#N)ccc3N(Cc3cncn3C)C2)S(=O)(=O)c2ccccn2)CC1 (stereo not given)
- half-life [1]: 17 min
- inhibition [2]: inactive
- inhibition [3]: inactive
- Activity (Rattus norvegicus [4]): Non-toxic
- inhibition [5]: inactive
- inhibition [6]: 81%
- inhibition [7]: inactive
- inhibition [8]: inactive
- IC50 [9]: 0.58 nM
- Activity (Rattus norvegicus [10]): Non-toxic
- inhibition [11]: inactive
- inhibition [12]: inactive
- inhibition [13]: inactive
- inhibition [14]: inactive
- inhibition [15]: inactive
- Cmax [16]: 4.5 µM
- inhibition [17]: inactive
- inhibition [18]: inactive
- Activity (Rattus norvegicus [19]): Non-toxic
- AUC [20]: 10.9 µM·h
- inhibition [21]: inactive
- inhibition [22]: inactive
- Activity (Rattus norvegicus [23]): Non-toxic
- Activity (Rattus norvegicus [24]): Non-toxic
- half-life [25]: 41 min
- inhibition [26]: inactive
- inhibition [27]: inactive
- inhibition [28]: inactive
- inhibition [29]: inactive
- EC50 (Plasmodium falciparum): 18 nM
- inhibition [30]: inactive
- AUC [31]: 3.68 µM·h
- inhibition [32]: inactive
- inhibition [33]: inactive
- inhibition [34]: inactive
